This is an account of results in ChEMBL document CHEMBL4346670, “Discovery of Novel Janus Kinase (JAK) and Histone Deacetylase (HDAC) Dual Inhibitors for the Treatment of Hematological Malignancies” (J Med Chem, 2019).

Test [1] deals with T1, Histone deacetylase (Homo sapiens) (UniProt Q13547+O15379+Q9UBN7+Q92769+Q9UQL6+Q8WUI4+Q9BY41+Q96DB2+P56524+Q9UKV0+Q969S8). Nature of the test: Inhibition of HDAC in human HeLa nuclear extract at 10 uM using Boc-Lys(acetyl)-AMC as substrate preincubated for 5 mins followed by substrate addition and measured after 30 mins by fluorescence assay. Format: cell-free. The essentials: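 HeLa nuclear extract mixed with compound and held at 37 °C for 5 min. Boc-Lys(acetyl)-AMC added and incubated 30 min at 37 °C. Quenched with developer containing trypsin and trichostatin A, then 20 min at 37 °C. Fluorescence read at ex 390/em 460 nm; inhibition calculated relative to control wells.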

Test [2] concerns K562. Nature of the test: Antiproliferative activity against human K562 cells assessed as reduction in cell viability after 48 hrs by MTT assay. It counts as functional, cell-based. As to conditions: K562, 48 h. For orientation: Formazan colour is commonly taken as a measure of viable cells.
Test [3] has as its system HEL. Nature of the test: Antiproliferative activity against HEL cells harboring JAK2 V617F mutant assessed as reduction in cell viability after 48 hrs by MTT assay. Conditions: Homo sapiens. It counts as functional, cell-based.
Test [4] addresses Tyrosine-protein kinase JAK2 (Homo sapiens, UniProt O60674). Nature of the test: Inhibition of recombinant human JAK2 using Ulight-CAGAGAIETDKEYYTVKD as substrate measured after 60 mins by LANCE assay.
In test [5] the target is Histone deacetylase. Put plainly: Inhibition of HDAC in human HeLa nuclear extract using Boc-Lys(acetyl)-AMC as substrate preincubated for 5 mins followed by substrate addition and measured after 30 mins by fluorescence assay. Format: cell-based.
For test [6], the target named is T2, Histone deacetylase 2 (Homo sapiens, UniProt Q92769). Nature of the test: Inhibition of HDAC2 (unknown origin) using Boc-Lys(acetyl)-AMC as substrate preincubated for 5 mins followed by substrate addition and measured after 30 mins by fluorescence assay.
The target of test [7] is T3, Protein deacetylase HDAC6 (Homo sapiens, UniProt Q9UBN7).
T3 sequence (Q9UBN7 whole entry): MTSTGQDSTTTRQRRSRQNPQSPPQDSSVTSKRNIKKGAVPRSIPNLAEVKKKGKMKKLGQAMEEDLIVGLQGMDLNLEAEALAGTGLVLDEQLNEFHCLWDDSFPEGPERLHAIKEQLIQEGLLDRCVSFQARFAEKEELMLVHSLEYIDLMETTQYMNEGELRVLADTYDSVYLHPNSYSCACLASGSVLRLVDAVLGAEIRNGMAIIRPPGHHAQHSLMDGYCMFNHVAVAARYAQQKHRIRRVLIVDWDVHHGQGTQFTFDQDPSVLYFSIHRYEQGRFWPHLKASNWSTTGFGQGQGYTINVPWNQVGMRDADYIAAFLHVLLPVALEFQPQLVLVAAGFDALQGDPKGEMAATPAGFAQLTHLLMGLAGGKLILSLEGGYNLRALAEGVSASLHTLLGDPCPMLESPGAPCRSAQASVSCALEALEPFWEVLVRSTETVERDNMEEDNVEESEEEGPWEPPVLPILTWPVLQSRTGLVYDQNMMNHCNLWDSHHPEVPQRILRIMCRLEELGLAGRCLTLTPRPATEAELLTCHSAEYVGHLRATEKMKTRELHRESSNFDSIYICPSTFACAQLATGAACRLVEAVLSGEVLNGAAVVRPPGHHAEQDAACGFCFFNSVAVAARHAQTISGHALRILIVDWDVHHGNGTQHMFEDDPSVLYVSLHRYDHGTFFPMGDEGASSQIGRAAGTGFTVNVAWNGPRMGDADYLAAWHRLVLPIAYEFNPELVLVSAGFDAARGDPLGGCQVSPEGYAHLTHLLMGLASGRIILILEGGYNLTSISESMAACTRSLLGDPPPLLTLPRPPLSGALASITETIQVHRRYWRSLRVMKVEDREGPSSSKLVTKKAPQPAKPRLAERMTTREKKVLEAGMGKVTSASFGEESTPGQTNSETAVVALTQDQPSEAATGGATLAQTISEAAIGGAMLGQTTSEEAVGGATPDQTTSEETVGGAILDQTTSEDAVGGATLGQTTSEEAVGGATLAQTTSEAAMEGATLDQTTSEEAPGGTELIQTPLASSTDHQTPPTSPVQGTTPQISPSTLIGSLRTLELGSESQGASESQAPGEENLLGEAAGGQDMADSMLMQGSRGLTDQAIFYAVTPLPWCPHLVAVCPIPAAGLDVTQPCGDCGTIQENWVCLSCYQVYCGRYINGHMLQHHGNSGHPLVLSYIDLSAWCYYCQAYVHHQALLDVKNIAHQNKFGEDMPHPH
Put plainly: Inhibition of HDAC6 (unknown origin) using Boc-Lys(acetyl)-AMC as substrate preincubated for 5 mins followed by substrate addition and measured after 30 mins by fluorescence assay.

Test [8] deals with T4, Histone deacetylase 8 (Homo sapiens, UniProt Q9BY41).
T4 sequence (Q9BY41 whole entry): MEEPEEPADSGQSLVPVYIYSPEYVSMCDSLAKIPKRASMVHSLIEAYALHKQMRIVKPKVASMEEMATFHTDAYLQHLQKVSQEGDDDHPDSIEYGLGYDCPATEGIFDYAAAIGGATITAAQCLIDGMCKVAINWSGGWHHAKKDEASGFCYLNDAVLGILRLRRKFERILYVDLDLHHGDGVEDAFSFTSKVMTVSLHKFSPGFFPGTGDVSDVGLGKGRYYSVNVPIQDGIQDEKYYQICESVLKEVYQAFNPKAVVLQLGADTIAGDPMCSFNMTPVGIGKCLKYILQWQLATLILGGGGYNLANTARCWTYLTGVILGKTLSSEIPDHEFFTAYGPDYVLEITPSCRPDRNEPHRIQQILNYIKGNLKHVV
Nature of the test: Inhibition of HDAC8 (unknown origin) using Boc-Lys(trifluoroacetyl)-AMC as substrate preincubated for 5 mins followed by substrate addition and measured after 30 mins by fluorescence assay.

The test system of test [9] is MOLT-4. Put plainly: Antiproliferative activity against human MOLT4 cells assessed as reduction in cell viability after 48 hrs by MTT assay. Format: functional, cell-based. As to conditions: MOLT-4, 48 h. In outline:
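Cells kept in RPMI1640 with 10% FBS at 37 °C, 5% CO2. Seeded and grown for 12 h, then exposed to a range of compound concentrations for 48 h. 0.5% MTT added for 4 h, formazan dissolved in DMSO, absorbance read at 570 nm.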

Test [10] concerns Jurkat. Nature of the test: Antiproliferative activity against human Jurkat cells assessed as reduction in cell viability after 48 hrs by MTT assay. It counts as functional, cell-based.
Test [11] deals with T2, Histone deacetylase 2. Conditions: A549, at 80 to 400 nM.
The target in test [12] is T1, Histone deacetylase (Homo sapiens). Nature of the test: Potency index, ratio of SAHA IC50 to test compound IC50 for inhibition of HDAC in human HeLa cell nuclear extract. It counts as cell-based. In outline:
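HeLa cell nuclear extract was incubated with serial concentrations of compound for 5 min at 37 °C. Boc-Lys(acetyl)-AMC substrate was added for 30 min at 37 °C, then developer containing trypsin and TSA for 20 min. Fluorescence was read at ex 390/em 460 nm against control wells.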

The target in test [13] is Tyrosine-protein kinase JAK1 (Homo sapiens, UniProt P23458). Nature of the test: Inhibition of recombinant human JAK1 using Ulight-CAGAGAIETDKEYYTVKD as substrate measured after 60 mins by LANCE assay. The essentials: (§1)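 Human recombinant JAK enzyme assays run by a contract lab. IC50 was taken from a non-linear curve fit, with all parameters allowed to float. Assays were run in replicate (n>2) and reported as mean ± SD.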
(In TR-FRET formats the signal depends on donor and acceptor labels being close together.)

Test [14] deals with T5, Tyrosine-protein kinase JAK3 (Homo sapiens, UniProt P52333).
T5 sequence (P52333 whole entry): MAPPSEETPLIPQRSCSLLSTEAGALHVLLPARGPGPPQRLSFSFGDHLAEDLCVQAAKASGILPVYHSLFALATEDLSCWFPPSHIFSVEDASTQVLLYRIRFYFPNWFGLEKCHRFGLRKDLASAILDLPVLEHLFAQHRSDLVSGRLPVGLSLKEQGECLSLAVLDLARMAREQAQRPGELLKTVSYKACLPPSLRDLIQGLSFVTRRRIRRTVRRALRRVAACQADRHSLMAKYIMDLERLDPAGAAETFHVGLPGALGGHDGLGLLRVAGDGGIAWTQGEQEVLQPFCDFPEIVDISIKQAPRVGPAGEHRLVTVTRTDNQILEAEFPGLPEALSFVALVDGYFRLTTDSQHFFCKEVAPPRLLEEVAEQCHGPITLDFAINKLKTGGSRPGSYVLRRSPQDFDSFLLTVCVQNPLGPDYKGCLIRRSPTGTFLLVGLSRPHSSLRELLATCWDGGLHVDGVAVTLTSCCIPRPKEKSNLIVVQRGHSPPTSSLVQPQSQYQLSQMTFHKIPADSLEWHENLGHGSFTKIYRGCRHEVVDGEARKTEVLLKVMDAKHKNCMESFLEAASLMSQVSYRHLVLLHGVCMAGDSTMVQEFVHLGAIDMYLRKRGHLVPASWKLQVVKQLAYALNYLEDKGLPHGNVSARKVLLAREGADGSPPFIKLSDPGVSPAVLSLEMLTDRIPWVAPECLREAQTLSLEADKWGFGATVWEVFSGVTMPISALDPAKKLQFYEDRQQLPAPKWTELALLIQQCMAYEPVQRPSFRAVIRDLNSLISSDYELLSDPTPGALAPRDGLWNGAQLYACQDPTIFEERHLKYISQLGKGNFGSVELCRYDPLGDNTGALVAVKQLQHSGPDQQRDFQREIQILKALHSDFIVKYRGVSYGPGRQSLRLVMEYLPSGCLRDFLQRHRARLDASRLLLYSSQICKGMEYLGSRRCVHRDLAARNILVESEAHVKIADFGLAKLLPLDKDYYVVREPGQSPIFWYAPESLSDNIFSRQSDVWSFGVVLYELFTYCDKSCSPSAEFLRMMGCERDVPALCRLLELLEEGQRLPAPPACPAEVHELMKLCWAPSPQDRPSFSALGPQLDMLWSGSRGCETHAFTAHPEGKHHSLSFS
Put plainly: Inhibition of recombinant human JAK3 using Ulight-CAGAGAIETDKEYYTVKD as substrate measured after 60 mins by LANCE assay.

In test [15] the target is Non-receptor tyrosine-protein kinase TYK2 (Homo sapiens, UniProt P29597). Nature of the test: Inhibition of recombinant human TYK2 using Ulight-CAGAGAIETDKEYYTVKD as substrate measured after 60 mins by LANCE assay. The essentials: as §1

Molecules are shown by their SMILES. Calls of active or inactive are those of the source. The calls are words filed in the database; no cut-off is given here. Bounds are passed on as bounds.

As usually defined, the IC50 is the midpoint of a concentration-inhibition curve.

Tyrosine-protein kinase JAK2, sequence (O60674 whole entry): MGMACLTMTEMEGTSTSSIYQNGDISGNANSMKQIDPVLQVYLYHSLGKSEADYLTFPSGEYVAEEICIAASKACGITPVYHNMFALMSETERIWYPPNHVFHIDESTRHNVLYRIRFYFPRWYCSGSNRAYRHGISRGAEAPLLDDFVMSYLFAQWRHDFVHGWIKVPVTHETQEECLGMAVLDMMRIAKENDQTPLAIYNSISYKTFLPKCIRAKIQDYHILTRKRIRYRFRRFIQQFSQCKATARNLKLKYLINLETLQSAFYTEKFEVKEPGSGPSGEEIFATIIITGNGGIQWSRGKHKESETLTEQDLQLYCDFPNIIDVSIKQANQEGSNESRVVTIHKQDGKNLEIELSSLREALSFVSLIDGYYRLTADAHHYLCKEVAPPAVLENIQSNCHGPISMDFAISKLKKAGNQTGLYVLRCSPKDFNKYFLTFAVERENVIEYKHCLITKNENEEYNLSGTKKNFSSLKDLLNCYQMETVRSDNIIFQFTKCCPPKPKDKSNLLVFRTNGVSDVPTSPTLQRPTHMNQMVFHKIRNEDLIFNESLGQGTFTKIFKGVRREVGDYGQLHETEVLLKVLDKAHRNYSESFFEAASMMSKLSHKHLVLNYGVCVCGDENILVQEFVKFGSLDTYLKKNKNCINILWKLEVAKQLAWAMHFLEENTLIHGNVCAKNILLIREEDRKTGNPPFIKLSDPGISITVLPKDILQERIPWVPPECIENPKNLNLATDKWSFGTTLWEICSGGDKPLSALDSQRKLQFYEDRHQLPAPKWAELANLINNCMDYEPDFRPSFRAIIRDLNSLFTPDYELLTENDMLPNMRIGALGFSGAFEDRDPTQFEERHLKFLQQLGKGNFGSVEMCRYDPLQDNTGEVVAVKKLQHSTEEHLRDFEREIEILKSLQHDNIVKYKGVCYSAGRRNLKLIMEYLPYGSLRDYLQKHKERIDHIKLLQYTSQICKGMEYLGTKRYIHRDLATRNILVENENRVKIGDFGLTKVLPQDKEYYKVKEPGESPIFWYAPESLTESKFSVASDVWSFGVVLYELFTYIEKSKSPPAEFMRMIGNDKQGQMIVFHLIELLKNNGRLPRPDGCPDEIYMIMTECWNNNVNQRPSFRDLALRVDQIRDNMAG
Tyrosine-protein kinase JAK1, sequence (P23458 whole entry): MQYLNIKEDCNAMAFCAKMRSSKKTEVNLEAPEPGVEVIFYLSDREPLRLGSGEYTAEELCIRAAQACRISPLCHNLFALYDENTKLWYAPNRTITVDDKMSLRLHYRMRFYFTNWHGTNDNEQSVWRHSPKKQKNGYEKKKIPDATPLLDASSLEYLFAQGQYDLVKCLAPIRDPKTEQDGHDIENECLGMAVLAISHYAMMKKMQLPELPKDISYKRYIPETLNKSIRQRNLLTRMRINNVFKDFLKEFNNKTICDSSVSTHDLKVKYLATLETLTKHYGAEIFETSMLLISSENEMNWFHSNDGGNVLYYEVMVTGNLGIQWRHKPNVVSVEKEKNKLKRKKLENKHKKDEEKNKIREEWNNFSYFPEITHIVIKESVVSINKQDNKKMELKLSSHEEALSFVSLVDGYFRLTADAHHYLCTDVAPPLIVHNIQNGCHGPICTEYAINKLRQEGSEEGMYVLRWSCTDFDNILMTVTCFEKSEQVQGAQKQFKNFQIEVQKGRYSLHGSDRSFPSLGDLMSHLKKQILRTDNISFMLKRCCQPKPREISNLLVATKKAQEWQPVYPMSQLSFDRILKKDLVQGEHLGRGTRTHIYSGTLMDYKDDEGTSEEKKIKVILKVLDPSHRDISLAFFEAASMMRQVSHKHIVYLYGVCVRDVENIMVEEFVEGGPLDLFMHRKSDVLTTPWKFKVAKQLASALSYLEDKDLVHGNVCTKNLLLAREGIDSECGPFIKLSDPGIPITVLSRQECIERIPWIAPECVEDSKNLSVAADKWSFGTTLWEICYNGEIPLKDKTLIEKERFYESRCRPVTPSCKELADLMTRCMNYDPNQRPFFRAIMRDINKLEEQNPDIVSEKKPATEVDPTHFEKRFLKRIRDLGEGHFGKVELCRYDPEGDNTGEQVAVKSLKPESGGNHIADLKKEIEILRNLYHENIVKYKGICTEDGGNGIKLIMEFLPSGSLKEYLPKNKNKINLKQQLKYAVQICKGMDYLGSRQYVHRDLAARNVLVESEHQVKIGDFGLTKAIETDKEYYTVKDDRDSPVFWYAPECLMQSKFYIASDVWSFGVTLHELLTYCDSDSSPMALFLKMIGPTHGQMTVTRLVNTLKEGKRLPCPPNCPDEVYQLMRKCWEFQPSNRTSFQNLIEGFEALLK
Non-receptor tyrosine-protein kinase TYK2, sequence (P29597 whole entry): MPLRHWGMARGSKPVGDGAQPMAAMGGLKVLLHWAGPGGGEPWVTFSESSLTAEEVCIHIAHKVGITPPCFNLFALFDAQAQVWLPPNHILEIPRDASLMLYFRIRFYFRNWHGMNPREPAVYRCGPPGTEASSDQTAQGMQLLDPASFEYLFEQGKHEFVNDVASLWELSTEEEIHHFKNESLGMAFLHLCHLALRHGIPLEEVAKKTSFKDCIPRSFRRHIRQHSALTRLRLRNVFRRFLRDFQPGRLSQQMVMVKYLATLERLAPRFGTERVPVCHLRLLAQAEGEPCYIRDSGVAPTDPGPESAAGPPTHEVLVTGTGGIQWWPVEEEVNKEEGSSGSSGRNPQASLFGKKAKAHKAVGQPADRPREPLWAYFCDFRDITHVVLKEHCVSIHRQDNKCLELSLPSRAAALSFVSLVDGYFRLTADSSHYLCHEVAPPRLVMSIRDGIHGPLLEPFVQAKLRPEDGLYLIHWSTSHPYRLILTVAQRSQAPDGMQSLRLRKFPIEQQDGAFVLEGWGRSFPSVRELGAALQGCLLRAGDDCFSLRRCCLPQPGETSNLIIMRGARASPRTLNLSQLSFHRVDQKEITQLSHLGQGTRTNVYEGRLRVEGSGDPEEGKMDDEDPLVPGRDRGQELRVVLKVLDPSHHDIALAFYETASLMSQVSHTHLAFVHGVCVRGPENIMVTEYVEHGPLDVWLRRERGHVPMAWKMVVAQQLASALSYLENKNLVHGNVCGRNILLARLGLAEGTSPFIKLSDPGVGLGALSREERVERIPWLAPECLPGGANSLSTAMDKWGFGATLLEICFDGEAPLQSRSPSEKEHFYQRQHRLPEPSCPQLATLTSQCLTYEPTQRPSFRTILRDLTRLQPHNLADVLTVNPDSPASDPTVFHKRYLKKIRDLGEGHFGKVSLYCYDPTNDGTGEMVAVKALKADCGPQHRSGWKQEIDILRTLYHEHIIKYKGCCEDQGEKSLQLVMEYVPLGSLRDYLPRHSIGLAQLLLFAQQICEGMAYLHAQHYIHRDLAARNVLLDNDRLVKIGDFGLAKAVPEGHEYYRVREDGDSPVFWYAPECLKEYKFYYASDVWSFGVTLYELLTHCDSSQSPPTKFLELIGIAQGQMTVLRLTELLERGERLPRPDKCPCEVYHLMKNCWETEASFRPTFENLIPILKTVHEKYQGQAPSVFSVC
T2 sequence (Q92769 whole entry): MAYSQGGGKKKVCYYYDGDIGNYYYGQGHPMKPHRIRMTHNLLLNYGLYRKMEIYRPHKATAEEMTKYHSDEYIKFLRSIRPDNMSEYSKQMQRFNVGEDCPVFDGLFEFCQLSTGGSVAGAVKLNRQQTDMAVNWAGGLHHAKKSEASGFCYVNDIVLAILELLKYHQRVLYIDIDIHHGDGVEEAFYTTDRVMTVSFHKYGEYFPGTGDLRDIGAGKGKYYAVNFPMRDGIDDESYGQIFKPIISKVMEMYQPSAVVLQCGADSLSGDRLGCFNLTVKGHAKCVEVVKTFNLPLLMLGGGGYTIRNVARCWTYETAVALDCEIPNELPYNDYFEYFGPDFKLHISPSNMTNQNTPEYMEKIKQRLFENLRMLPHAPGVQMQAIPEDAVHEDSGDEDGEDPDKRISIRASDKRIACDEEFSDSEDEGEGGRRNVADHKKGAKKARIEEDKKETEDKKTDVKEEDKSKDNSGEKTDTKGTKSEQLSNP

With `Clc1cccc(Nc2nc(Nc3cn[nH]c3)ncc2Cl)c1`, the inhibition result in test [1] is “inactive”.
In the case of `CNc1nc(Nc2cnn(CCCCCCC(=O)NO)c2)ncc1Cl`, the half-maximal inhibitory concentration (IC50) in test [2] was found to be 590 nM; in [3], 100 nM; in test [4], 36 nM; in test [5] it was 15 nM; in test [6] it was 190 nM; in [7] it was 29 nM. Also, the figures for the IC50 in test [8], in test [9] and in test [10] were 4.07 µM, 110 nM and 70 nM, respectively. Also, the inhibition entry in [11] was “Active”.
`O=C(CCCCCCn1cc(Nc2ncc(Cl)c(Nc3ccc(F)cc3)n2)cn1)NO`: the IC50 worked out at 500 nM in test [2]; 210 nM in [3]; 15 nM in test [4]; 3 nM in test [5]; 220 nM in test [9]; 120 nM in [10]. The Ratio IC50 in test [12] is above 50.
For `O=C(CCCCCCn1cc(Nc2ncc(Cl)c(Nc3ccc(Cl)cc3)n2)cn1)NO`, the IC50 in [2] worked out at 320 nM; in [3], 120 nM; in test [4] it was 14 nM; in test [5] it was 2 nM; in test [13], 10 nM; in [14], 7.6 nM. The IC50 in test [15] is 94 nM; in test [9] it was 120 nM; in [10], 100 nM. Also, in test [12], the Ratio IC50 is above 50.
As to `COc1ccc(Nc2nc(Nc3cnn(CCCCCCC(=O)NO)c3)ncc2Cl)cc1`, the concentration for half-maximal inhibition (IC50) in test [2] came out at 620 nM; in test [3], 210 nM; in [4] it was 10 nM; in [5], 3 nM; in [9], 170 nM; in test [10] it was 130 nM. Also, the Ratio IC50 in test [12] is above 50.
`O=C(CCCCCCn1cc(Nc2ncc(F)c(Nc3ccc(F)cc3)n2)cn1)NO`: the results for the IC50 in [4] and in [5] were above 100 nM and 3 nM, respectively. In addition, in test [12], the Ratio IC50 is above 50.
Take `O=C(CCCCCCn1cc(Nc2ncc(Cl)c(NC3CC3)n2)cn1)NO`: the IC50 in test [2] was 380 nM; in [3], 80 nM; in [5], 13 nM; in test [13], 14 nM; in test [14] it was 2 nM; in test [15] it was 12 nM. For the same compound, the results for the IC50 in [9] and in test [10] were 150 nM and 50 nM, respectively.
